One series deals with Histone deacetylase 4 (Homo sapiens, UniProt P56524). Kind of series: Inhibition of full length human HDAC4 using FAM-labeled acetylated peptide as substrate by electrophoretic mobility shift assay. In short, it runs like this: (§1)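 Full-length human HDAC isoform enzymatic assay by electrophoretic mobility shift, using a FAM-labelled acetylated peptide substrate. […] Values are the mean of duplicate experiments with 95% confidence intervals.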
A general note: Mobility shift assays separate free from complexed probe on a gel.

Series [1] deals with MV4-11. Kind of series: Induction of apoptosis in human MV4-11 cells assessed as late apoptotic cells at 4 uM incubated for 15 mins by Annexin-V/FITC staining based FACS analysis (reference value: 4.17%). It is filed as functional. The following applies: 0.25 h. In short, it runs like this:
(§2)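 MV4-11 cells were dosed, then washed twice in cold PBS and resuspended in binding buffer at 1×10^6 cells/mL. Cells were stained with FITC-annexin V and propidium iodide for 15 min in the dark, diluted with binding buffer and analysed by flow cytometry within 1 h. Quadrants: LL viable, LR early apoptotic, UR late apoptotic. Duplicate experiments averaged; DMSO control.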
Background: A flow cytometer gives signals particle by particle.

A short description of series [2]: Stability in human whole blood assessed as compound remaining measured after 15 mins. The note with it: read-out: Stability. It is filed as ADME, tissue-based.
Series [3] in a line: Stability in human whole blood assessed as compound remaining measured after 60 mins. It is filed as ADME, tissue-based. The note with it: read-out: Stability.
Series [4] is described as follows: Stability in human whole blood assessed as compound remaining measured after 30 mins. It is filed as ADME, tissue-based. The note with it: read-out: Stability.
For the next series, the target named is Histone deacetylase 9 (Homo sapiens, UniProt Q9UKV0). In words: Inhibition of full length human HDAC9 using FAM-labeled acetylated peptide as substrate by electrophoretic mobility shift assay. The method, boiled down: as §1
Histone deacetylase 9, sequence (Q9UKV0 whole entry): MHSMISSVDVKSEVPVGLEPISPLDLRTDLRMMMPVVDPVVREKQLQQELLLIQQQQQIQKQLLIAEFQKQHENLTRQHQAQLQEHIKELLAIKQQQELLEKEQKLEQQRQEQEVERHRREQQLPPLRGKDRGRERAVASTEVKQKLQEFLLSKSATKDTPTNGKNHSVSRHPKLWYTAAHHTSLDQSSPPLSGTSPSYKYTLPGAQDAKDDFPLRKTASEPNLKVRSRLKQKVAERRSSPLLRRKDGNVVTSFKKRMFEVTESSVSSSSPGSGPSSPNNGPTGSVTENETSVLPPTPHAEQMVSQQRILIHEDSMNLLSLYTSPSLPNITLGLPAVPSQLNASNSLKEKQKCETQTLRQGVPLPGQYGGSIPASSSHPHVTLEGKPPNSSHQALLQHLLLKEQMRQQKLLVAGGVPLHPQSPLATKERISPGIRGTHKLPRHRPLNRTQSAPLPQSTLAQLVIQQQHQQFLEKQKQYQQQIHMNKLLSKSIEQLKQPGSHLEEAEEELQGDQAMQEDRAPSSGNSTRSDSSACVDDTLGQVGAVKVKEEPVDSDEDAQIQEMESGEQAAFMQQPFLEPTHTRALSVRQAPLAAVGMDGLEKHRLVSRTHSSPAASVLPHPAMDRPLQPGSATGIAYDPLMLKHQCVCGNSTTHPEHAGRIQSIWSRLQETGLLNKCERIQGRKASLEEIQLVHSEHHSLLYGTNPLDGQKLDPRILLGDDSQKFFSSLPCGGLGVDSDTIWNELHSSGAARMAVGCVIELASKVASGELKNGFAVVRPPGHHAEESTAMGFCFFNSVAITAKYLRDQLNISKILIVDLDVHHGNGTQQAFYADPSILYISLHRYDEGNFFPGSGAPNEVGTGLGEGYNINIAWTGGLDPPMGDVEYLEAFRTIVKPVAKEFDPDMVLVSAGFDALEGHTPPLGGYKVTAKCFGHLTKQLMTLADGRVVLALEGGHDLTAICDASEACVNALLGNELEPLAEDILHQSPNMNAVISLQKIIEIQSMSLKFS
The test system of series [5] is MV4-11. Kind of series: Induction of apoptosis in human MV4-11 cells assessed as late apoptotic cells at 0.50 uM incubated for 15 mins by Annexin-V/FITC staining based FACS analysis (reference value: 4.17%). It is filed as functional. The note with it: dose 0.5 µM, 0.25 h. In short, it runs like this:
as §2

The subject of series [6] is MV4-11. Kind of series: Induction of apoptosis in human MV4-11 cells assessed as early apoptotic cells at 4 uM incubated for 15 mins by Annexin-V/FITC staining based FACS analysis (reference value: 0.70%). It is filed as functional. The following applies: 0.25 h. The method, boiled down: as §2
The test system of series [7] is MV4-11. Kind of series: Induction of apoptosis in human MV4-11 cells assessed as viable cells at 0.50 uM incubated for 15 mins by Annexin-V/FITC staining based FACS analysis (reference value: 35.53%). It is filed as functional. The note with it: MV4-11, 0.25 h, read-out: Activity. The method, boiled down:
as §2

Series [8] can be described thus: Stability in mouse plasma assessed as compound remaining measured after 15 mins. It is filed as ADME, cell-free. The following applies: read-out: Stability.
The target in series [9] is T1, Protein deacetylase HDAC6 (Homo sapiens) (UniProt Q9UBN7).
T1 sequence (whole entry): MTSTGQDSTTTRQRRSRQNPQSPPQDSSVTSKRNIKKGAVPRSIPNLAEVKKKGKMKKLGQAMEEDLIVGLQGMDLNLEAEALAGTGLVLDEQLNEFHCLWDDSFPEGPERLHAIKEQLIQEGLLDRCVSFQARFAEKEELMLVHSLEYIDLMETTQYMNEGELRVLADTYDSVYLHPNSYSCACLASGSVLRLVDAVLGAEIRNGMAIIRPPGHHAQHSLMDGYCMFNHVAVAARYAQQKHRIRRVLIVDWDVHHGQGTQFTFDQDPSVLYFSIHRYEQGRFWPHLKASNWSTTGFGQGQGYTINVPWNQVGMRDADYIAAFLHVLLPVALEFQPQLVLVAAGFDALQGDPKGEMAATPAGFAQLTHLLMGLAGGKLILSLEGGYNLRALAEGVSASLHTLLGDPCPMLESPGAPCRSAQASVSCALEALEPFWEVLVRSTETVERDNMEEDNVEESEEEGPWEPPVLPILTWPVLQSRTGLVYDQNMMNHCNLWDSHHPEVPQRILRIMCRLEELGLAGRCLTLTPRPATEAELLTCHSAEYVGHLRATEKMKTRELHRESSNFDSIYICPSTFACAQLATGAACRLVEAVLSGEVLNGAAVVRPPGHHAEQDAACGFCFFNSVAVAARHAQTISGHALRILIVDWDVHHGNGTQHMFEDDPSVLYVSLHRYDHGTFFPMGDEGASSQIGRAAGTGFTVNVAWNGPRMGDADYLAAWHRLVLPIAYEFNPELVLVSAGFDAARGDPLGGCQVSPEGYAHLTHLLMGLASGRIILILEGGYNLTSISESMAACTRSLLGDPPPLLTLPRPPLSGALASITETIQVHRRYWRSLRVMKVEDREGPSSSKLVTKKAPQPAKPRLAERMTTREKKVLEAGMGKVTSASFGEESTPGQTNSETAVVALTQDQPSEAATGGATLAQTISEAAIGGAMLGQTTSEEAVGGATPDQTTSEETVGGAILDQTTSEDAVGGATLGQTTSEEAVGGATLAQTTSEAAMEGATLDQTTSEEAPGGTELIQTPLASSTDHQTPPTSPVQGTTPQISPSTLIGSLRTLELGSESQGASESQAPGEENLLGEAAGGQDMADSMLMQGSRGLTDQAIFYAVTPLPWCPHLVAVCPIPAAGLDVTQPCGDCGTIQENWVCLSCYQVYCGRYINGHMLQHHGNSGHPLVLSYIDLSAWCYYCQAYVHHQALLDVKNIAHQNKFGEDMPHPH
In words: Binding affinity to human HDAC6 assessed as residence time by two-step reversible inhibition model.

The target of another series is Histone deacetylase 5 (Homo sapiens, UniProt Q9UQL6). In words: Inhibition of full length human HDAC5 using FAM-labeled acetylated peptide as substrate by electrophoretic mobility shift assay. The method, boiled down: as §1
Histone deacetylase 5, sequence (Q9UQL6 whole entry): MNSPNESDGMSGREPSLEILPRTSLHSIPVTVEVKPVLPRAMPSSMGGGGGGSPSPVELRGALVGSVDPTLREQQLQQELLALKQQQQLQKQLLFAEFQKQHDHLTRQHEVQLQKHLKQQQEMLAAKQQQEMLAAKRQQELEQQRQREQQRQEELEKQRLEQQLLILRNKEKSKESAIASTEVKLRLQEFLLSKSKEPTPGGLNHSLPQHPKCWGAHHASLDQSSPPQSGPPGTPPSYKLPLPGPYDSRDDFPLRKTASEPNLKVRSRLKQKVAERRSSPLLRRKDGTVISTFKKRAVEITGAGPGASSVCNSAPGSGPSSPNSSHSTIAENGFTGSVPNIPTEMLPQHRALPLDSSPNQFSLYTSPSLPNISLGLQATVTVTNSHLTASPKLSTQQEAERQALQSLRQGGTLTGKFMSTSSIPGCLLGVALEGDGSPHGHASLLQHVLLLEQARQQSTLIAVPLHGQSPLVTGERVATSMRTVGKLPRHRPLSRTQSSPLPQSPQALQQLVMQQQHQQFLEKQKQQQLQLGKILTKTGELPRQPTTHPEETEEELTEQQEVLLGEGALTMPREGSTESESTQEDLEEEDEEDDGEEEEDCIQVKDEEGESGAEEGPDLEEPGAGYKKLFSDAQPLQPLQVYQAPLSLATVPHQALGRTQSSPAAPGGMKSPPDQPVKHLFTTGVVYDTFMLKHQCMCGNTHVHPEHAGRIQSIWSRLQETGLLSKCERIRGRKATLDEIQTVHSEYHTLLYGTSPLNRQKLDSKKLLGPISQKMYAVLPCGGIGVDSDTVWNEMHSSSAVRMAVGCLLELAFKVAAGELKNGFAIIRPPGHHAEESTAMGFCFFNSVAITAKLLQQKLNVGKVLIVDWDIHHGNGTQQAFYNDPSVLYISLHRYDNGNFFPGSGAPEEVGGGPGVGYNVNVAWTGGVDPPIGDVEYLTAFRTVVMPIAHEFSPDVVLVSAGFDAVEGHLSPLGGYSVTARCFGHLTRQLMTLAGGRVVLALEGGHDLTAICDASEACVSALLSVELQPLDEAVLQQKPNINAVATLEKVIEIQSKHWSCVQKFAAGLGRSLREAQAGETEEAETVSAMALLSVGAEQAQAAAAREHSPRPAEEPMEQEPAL
In series [10] the test system is MV4-11. In words: Induction of apoptosis in human MV4-11 cells assessed as late apoptotic cells at 0.50 uM incubated for 15 mins by Annexin-V/FITC staining based FACS analysis (reference value: 4.36%). It is filed as functional. The following applies: dose 0.5 µM, 0.25 h. In short, it runs like this:
as §2

For series [11], the system named is MV4-11. In words: Induction of apoptosis in human MV4-11 cells assessed as late apoptotic cells at 0.25 uM incubated for 15 mins by Annexin-V/FITC staining based FACS analysis (reference value: 4.36%). It is filed as functional. In short, it runs like this:
as §2

Series [12] deals with MV4-11. Kind of series: Induction of apoptosis in human MV4-11 cells assessed as viable cells at 2 uM incubated for 15 mins by Annexin-V/FITC staining based FACS analysis (reference value: 84.58%). It is filed as functional. The note with it: MV4-11, 0.25 h, read-out: Activity. In short, it runs like this:
as §2

The test system of series [13] is MV4-11. Kind of series: Induction of apoptosis in human MV4-11 cells assessed as late apoptotic cells at 4 uM incubated for 15 mins by Annexin-V/FITC staining based FACS analysis (reference value: 4.36%). It is filed as functional. The following applies: 0.25 h. The method, boiled down: as §2

Histone deacetylase 4, sequence (P56524 whole entry, canonical isoform): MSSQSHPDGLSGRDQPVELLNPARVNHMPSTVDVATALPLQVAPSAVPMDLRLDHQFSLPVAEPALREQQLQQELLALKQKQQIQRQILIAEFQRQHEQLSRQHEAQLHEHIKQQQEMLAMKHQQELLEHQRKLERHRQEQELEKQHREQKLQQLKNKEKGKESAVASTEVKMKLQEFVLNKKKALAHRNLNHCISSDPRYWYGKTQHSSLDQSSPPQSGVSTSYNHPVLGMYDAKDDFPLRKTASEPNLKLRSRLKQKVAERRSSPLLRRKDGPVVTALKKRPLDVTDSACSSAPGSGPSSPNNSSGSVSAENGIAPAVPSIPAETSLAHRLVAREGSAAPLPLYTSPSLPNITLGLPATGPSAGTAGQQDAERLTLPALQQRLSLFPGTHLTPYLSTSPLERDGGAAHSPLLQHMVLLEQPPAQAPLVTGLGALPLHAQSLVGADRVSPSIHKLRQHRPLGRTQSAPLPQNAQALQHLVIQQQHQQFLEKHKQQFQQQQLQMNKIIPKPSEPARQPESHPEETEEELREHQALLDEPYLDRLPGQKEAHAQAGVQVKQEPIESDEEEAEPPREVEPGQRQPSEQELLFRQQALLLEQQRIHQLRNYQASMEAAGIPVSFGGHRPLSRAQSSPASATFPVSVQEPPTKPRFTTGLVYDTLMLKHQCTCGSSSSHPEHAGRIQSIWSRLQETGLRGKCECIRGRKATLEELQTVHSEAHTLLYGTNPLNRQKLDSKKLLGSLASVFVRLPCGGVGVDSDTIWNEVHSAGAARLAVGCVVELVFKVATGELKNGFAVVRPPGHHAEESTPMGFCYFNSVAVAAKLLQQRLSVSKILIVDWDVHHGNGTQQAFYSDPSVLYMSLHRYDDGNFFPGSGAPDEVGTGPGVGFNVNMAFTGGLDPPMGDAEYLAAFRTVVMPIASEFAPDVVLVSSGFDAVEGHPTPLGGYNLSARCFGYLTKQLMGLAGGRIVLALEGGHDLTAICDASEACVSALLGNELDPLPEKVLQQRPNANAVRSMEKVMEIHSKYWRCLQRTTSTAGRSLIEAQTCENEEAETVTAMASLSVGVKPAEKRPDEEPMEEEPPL

For the compound `O=C(NO)c1ccc(CN(Cc2cccnc2)S(=O)(=O)c2cc(F)c(F)c(F)c2F)cc1`, the IC50 at Histone deacetylase 4 was over 10 µM; at Histone deacetylase 9, 2.75 µM; at Histone deacetylase 5, 8.65 µM. For the same compound, the results for the Activity in the series on MV4-11 [1], in the series with MV4-11 [5] and in the series on MV4-11 [6] were 19.29%, 5.46% and 2.55%, respectively. Further, the results for the remaining at 0.25 h in [2] and in series [8] were 88% and 88.1%, respectively. Besides, the remaining at 1 h in series [3] was 68.9%. Further, the remaining at 0.5 h in series [4] amounted to 80.8%. The viability at 0.5 µM in the series with MV4-11 [7] was found to be 28.4%. The TIME in [9] came to 2.37 h.
`O=C(CCCCCCNC(=O)c1cnc(N(c2ccccc2)c2ccccc2Cl)nc1)NO` [CITARINOSTAT]: the figures for the Activity in the series with MV4-11 [10], in the series on MV4-11 [11] and in the series on MV4-11 [13] were 5.77%, 4.65% and 15.54%, respectively. For the same compound, the viability at 2 µM in the series on MV4-11 [12] is 42.4%.

The term IC50 denotes the point on the concentration scale where inhibition reaches its midpoint.

The record behind these values is ChEMBL document CHEMBL5042469, “Unique Molecular Interaction with the Histone Deacetylase 6 Catalytic Tunnel: Crystallographic and Biological Characterization of a Model Chemotype” (J Med Chem, 2021).
